# Results as given in ChEMBL document CHEMBL2417469, “Synthesis of novel analogs of 2-pyrazoline obtained from [(7-chloroquinolin-4-yl)amino]chalcones and hydrazine as potential antitumor and antimalarial agents” (Eur J Med Chem, 2013).
# Experiments:
# Assay type in all cases: functional
# SNB-75 = assay: Cytotoxicity against human SNB75 cells after 48 hrs by SRB assay; details: SNB-75, 48 h
# Procedure, shortened: (§1)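 NCI 60-cell screen. Cells grew 24 h (37 °C, 5% CO2) before compound was added. Compounds were in DMSO and diluted in medium with gentamicin, then tested at five levels (100, 10, 1.0, 0.1, 0.01 µM) with 48 h continuous exposure. Adherent cells were fixed with TCA (10% final) and stained with 0.4% SRB, absorbance read at 515 nm. A time-zero plate was included. LC50 is the concentration giving 50% loss of protein relative to time zero.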
# HOP-62 = assay: Cytotoxicity against human HOP62 cells after 48 hrs by SRB assay; details: HOP-62, 48 h
# Procedure, shortened: (§2)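 NCI 60-cell-line screen. Cells preincubated 24 h at 37 °C, 5% CO2; time-zero plates TCA-fixed. Compounds dissolved in DMSO and tested at five concentrations (100, 10, 1.0, 0.1, 0.01 µM) for 48 h continuous exposure. Adherent cells fixed with cold TCA (10% final), then SRB stained; absorbance at 515 nm. GI50, TGI and LC50 calculated from growth relative to time-zero and untreated controls.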
# SF-295 = assay: Cytotoxicity against human SF295 cells after 48 hrs by SRB assay; details: SF-295, 48 h; procedure, shortened: as §2
# MOLT-4 = assay: Cytotoxicity against human MOLT4 cells after 48 hrs by SRB assay; details: MOLT-4, 48 h; procedure, shortened: as §2
# NCI-H23 = assay: Cytotoxicity against human NCI-H23 cells after 48 hrs by SRB assay; details: NCI-H23, 48 h; procedure, shortened: as §2
# HT-29 = assay: Cytotoxicity against human HT-29 cells after 48 hrs by SRB assay; details: HT-29, 48 h; procedure, shortened: as §2
# BT-549 = assay: Cytotoxicity against human BT549 cells after 48 hrs by SRB assay; details: BT-549, 48 h; procedure, shortened: as §2
# MDA-MB-231 = assay: Cytotoxicity against human MDA-MB-231 cells after 48 hrs by SRB assay; details: MDA-MB-231, 48 h; procedure, shortened: as §2
# HCC 2998 = assay: Cytotoxicity against human HCC2998 cells after 48 hrs by SRB assay; details: HCC 2998, 48 h; procedure, shortened: as §2
# LOX IMVI = assay: Cytotoxicity against human LOXIMVI cells after 48 hrs by SRB assay; procedure, shortened: as §2
# SR = assay: Cytotoxicity against human SR cells after 48 hrs by SRB assay; procedure, shortened: as §1
# IGROV-1 = assay: Cytotoxicity against human IGROV1 cells after 48 hrs by SRB assay; details: IGROV-1, 48 h; procedure, shortened: as §2
# UACC-257 = assay: Cytotoxicity against human UACC257 cells after 48 hrs by SRB assay; details: UACC-257, 48 h; procedure, shortened: as §1
# HCT-15 = assay: Cytotoxicity against human HCT15 cells after 48 hrs by SRB assay; details: HCT-15, 48 h; procedure, shortened: as §2
# Hs-578T = assay: Cytotoxicity against human Hs578T cells after 48 hrs by SRB assay; procedure, shortened: as §2
# Plasmodium falciparum = assay: Antimalarial activity against Plasmodium falciparum NF54 infected in human serum at 20 ug/ml after 48 hrs by fluorometric method
# Procedure, shortened: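 Asynchronous P. falciparum NF54 at 1.5–2% parasitemia, 5% hematocrit in RPMI with 10% human serum, exposed 48 h at 37 °C under 90% N2/5% CO2/5% O2 at the stated concentration; parasite DNA stained with ethidium bromide after proteinase K lysis; viability % = (Flu treated − medium)/(Flu untreated − medium) ×100; triplicate.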
# SN12C = assay: Cytotoxicity against human SN12C cells after 48 hrs by SRB assay; procedure, shortened: as §2
# T47D = assay: Cytotoxicity against human T47D cells after 48 hrs by SRB assay; procedure, shortened: as §1
# NCI-H522 = assay: Cytotoxicity against human NCI-H522 cells after 48 hrs by SRB assay; details: NCI-H522, 48 h; procedure, shortened: as §2
# MDA-MB-468 = assay: Cytotoxicity against human MDA-MB-468 cells after 48 hrs by SRB assay; details: MDA-MB-468, 48 h; procedure, shortened: as §2
# NCI/ADR-RES = assay: Cytotoxicity against human NCI/ADR-RES cells after 48 hrs by SRB assay; procedure, shortened: as §2
# MDA-MB-435 = assay: Cytotoxicity against human MDA-MB-435 cells after 48 hrs by SRB assay; details: MDA-MB-435, 48 h; procedure, shortened: as §2
# ACHN = assay: Cytotoxicity against human ACHN cells after 48 hrs by SRB assay; procedure, shortened: as §2
# PC-3 = assay: Cytotoxicity against human PC3 cells after 48 hrs by SRB assay; details: PC-3, 48 h; procedure, shortened: as §2
# HOP-92 = assay: Cytotoxicity against human HOP92 cells after 48 hrs by SRB assay; details: HOP-92, 48 h; procedure, shortened: as §2
# SF-268 = assay: Cytotoxicity against human SF268 cells after 48 hrs by SRB assay; details: SF-268, 48 h; procedure, shortened: as §2
# UACC-62 = assay: Cytotoxicity against human UACC62 cells after 48 hrs by SRB assay; details: UACC-62, 48 h; procedure, shortened: as §1
# SF-539 = assay: Cytotoxicity against human SF539 cells after 48 hrs by SRB assay; details: SF-539, 48 h; procedure, shortened: as §2
# SK-MEL-2 = assay: Cytotoxicity against human SK-MEL-2 cells after 48 hrs by SRB assay; details: SK-MEL-2, 48 h; procedure, shortened: as §2
# TK-10 = assay: Cytotoxicity against human TK10 cells after 48 hrs by SRB assay; details: TK-10, 48 h; procedure, shortened: as §1
# CAKI-1 = assay: Cytotoxicity against human Caki1 cells after 48 hrs by SRB assay; details: CAKI-1, 48 h; procedure, shortened: as §2
# NCI-H226 = assay: Cytotoxicity against human NCI-H226 cells after 48 hrs by SRB assay; details: NCI-H226, 48 h; procedure, shortened: as §2
# HCT-116 = assay: Cytotoxicity against human HCT116 cells after 48 hrs by SRB assay; details: HCT-116, 48 h; procedure, shortened: as §2
# [1] = read-out: LC50 (the source's name)
smiles,measurement,setting,value
O=CN1N=C(c2ccc(Nc3ccnc4cc(Cl)ccc34)cc2)CC1c1ccc(Cl)cc1 (stereo not given),GI50,SNB-75,420 nM
same,LC50 (50% net cell kill),SNB-75,> 100 µM
same,GI50,HOP-62,860 nM
same,LC50 (50% lethal concentration),HOP-62,> 100 µM
same,GI50,SF-295,270 nM
same,LC50,SF-295,> 100 µM
same,GI50,MOLT-4,530 nM
same,LC50,MOLT-4,> 100 µM
same,GI50,NCI-H23,2770 nM
same,CC50,NCI-H23; [1],> 100 µM
same,GI50,HT-29,410 nM
same,LC50,HT-29,> 100 µM
same,GI50,BT-549,4.77 µM
same,LC50 (50% net cell kill vs time zero),BT-549,> 100 µM
same,GI50,MDA-MB-231,1430 nM
same,LC50 (concentration killing 50% of cells present at time zero),MDA-MB-231,> 100 µM
same,GI50,HCC 2998,1610 nM
same,LC50,HCC 2998,> 100 µM
same,GI50,LOX IMVI,600 nM
same,LC50,LOX IMVI,> 100 µM
same,GI50,SR,320 nM
same,LC50,SR,> 100 µM
same,GI50,IGROV-1,5.01 µM
same,LC50 (concentration killing 50% of cells relative to time zero),IGROV-1,> 100 µM
same,GI50,UACC-257,> 100 µM
same,LC50,UACC-257,> 100 µM
same,GI50,HCT-15,580 nM
same,LC50 (concentration killing 50% of cells relative to time zero),HCT-15,> 100 µM
same,GI50,Hs-578T,3.93 µM
same,LC50 (50% net cell kill),Hs-578T,> 100 µM
same,inhibition at 20 µg/mL,Plasmodium falciparum,1.1%
same,GI50,SN12C,980 nM
same,LC50 (50% net cell kill relative to time zero),SN12C,> 100 µM
same,GI50,T47D,1560 nM
same,LC50 (concentration giving 50% cell kill relative to time zero),T47D,> 100 µM
same,GI50,NCI-H522,390 nM
same,CC50,NCI-H522; [1],> 100 µM
same,GI50,MDA-MB-468,320 nM
same,LC50,MDA-MB-468,> 100 µM
same,GI50,NCI/ADR-RES,360 nM
same,CC50,NCI/ADR-RES; [1],> 100 µM
same,GI50,MDA-MB-435,200 nM
same,LC50,MDA-MB-435,> 100 µM
same,GI50,ACHN,1000 nM
same,CC50,ACHN; [1],> 100 µM
same,GI50,PC-3,480 nM
same,LC50,PC-3,> 100 µM
same,GI50,HOP-92,> 100 µM
same,LC50 (concentration killing 50% of cells),HOP-92,> 100 µM
same,GI50,SF-268,850 nM
same,LC50,SF-268,> 100 µM
same,GI50,UACC-62,570 nM
same,CC50,UACC-62; [1],> 100 µM
same,GI50,SF-539,580 nM
same,CC50,SF-539; [1],> 100 µM
same,GI50,SK-MEL-2,7.86 µM
same,LC50,SK-MEL-2,> 100 µM
same,GI50,TK-10,9.57 µM
same,LC50 (concentration giving 50% cell loss vs time zero),TK-10,> 100 µM
same,GI50,CAKI-1,410 nM
same,LC50,CAKI-1,> 100 µM
same,GI50,NCI-H226,4.66 µM
same,LC50 (50% lethal concentration),NCI-H226,> 100 µM
same,GI50,HCT-116,500 nM
same,LC50,HCT-116,> 100 µM
